Measurements as given in ChEMBL document CHEMBL1154067, “Antiviral and cytotoxic activities of aminoarylazo compounds and aryltriazene derivatives” (Bioorg Med Chem, 2009).
The source made the active and inactive calls. The rule behind the calls is not given here.

tested on: Human alphaherpesvirus 1; assay: Antiviral activity against HSV1 infected in Vero-76 cells after 3 days by plaque reduction assay; assay type: functional, organism-based; details: Human alphaherpesvirus 1, Vero 76, 72 h

| SMILES | EC50 [µM] |
| --- | --- |
| NC(=O)c1ncn([C@@H]2O[C@H](CO)[C@@H](O)[C@H]2O)n1 [RIBAVIRIN] | > 100 |
| FC(F)(F)c1cccc(N/N=N/c2ccccc2)c1 | > 15 |
| C[C@@]1(O)[C@H](O)[C@@H](CO)O[C@H]1n1cnc2c(=O)[nH]c(N)nc21 [2'-B-METHYL-GUANOSINE] | > 100 |

tested on: not listed separately; assay: Cytotoxicity against MDBK cells after 48 to 96 hrs by MTT assay; assay type: cell-based, Bos taurus; details: cattle, MDBK cells
How it was run: (§1)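 Mock-infected cells in maintenance medium, MDBK at 6 × 10^5 and BHK at 1 × 10^6 cells/mL initial density, with or without serial compound dilutions. Run in parallel with antiviral assays. Viability by MTT after 48–96 h at 37 °C, 5% CO2. CC50 = concentration reducing viability 50%.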

| SMILES | CC50 [µM] |
| --- | --- |
| NC(=O)c1ncn([C@@H]2O[C@H](CO)[C@@H](O)[C@H]2O)n1 [RIBAVIRIN] | > 100 |
| C[C@@]1(O)[C@H](O)[C@@H](CO)O[C@H]1n1cnc2c(=O)[nH]c(N)nc21 [2'-B-METHYL-GUANOSINE] | > 100 |

same assay, conditions: cattle, mdbk

| SMILES | CC50 [µM] |
| --- | --- |
| FC(F)(F)c1cccc(N/N=N/c2ccccc2)c1 | > 100 |

tested on: Coxsackievirus B2; assay: Antiviral activity against Coxsackie virus type B2 virus infected in african green monkey Vero-76 cells after 3 days by plaque reduction assay; assay type: functional, organism-based; details: Enterovirus B, Vero 76, 72 h
How it was run: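 Vero 76 cells seeded at 2 × 10^5 cells/well, grown overnight to confluence at 37 °C in 5% CO2, then infected at 50–100 PFU/well. Unadsorbed virus removed. Overlay of DMEM with 1% inactivated FCS and 0.75% methylcellulose, with or without serial compound dilutions. After 3 days at 37 °C, fixed and stained with crystal violet in PBS/50% ethanol; plaques counted. EC50 is the concentration reducing plaque number by 50%.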

| SMILES | EC50 [µM] |
| --- | --- |
| NC(=O)c1ncn([C@@H]2O[C@H](CO)[C@@H](O)[C@H]2O)n1 [RIBAVIRIN] | > 100 |
| FC(F)(F)c1cccc(N/N=N/c2ccccc2)c1 | 8 |

tested on: not listed separately; assay: (§2) Cytotoxicity against african green monkey Vero 76 cells by crystal violet staining; assay type: cell-based; details: chlorocebus sabaeus, Vero 76 cells
How it was run: (§3)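 Mock-infected Vero 76 seeded at 4 × 10^5 cells/mL, run in parallel with plaque assays, with or without serial compound dilutions. Cell number of monolayers determined by crystal violet staining. CC50 = concentration reducing viable cell number 50%.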

| SMILES | CC50 [µM] |
| --- | --- |
| NC(=O)c1ncn([C@@H]2O[C@H](CO)[C@@H](O)[C@H]2O)n1 [RIBAVIRIN] | > 100 |
| C[C@@]1(O)[C@H](O)[C@@H](CO)O[C@H]1n1cnc2c(=O)[nH]c(N)nc21 [2'-B-METHYL-GUANOSINE] | > 100 |

tested on: Vero; assay: as §2; assay type: cell-based; details: chlorocebus sabaeus, vero; how it was run: as §3

| SMILES | CC50 [µM] |
| --- | --- |
| FC(F)(F)c1cccc(N/N=N/c2ccccc2)c1 | 15 |

tested on: Bovine viral diarrhea virus 1; assay: Antiviral activity against Bovine viral diarrhea virus infected in MDBK cells assessed as inhibition of virus-induced cytopathicity after 3 to 4 days by MTT assay; assay type: functional, organism-based; details: Bovine viral diarrhea virus isolates and strains

| SMILES | EC50 [µM] |
| --- | --- |
| NC(=O)c1ncn([C@@H]2O[C@H](CO)[C@@H](O)[C@H]2O)n1 [RIBAVIRIN] | 7 |
| FC(F)(F)c1cccc(N/N=N/c2ccccc2)c1 | > 100 |

tested on: Respiratory syncytial virus; assay: Antiviral activity against Respiratory syncytial virus A2 infected in Vero-76 cells after 5 days by plaque reduction assay; assay type: functional, organism-based; details: human respiratory syncytial virus, A2, Vero 76, 120 h

| SMILES | EC50 [µM] |
| --- | --- |
| NC(=O)c1ncn([C@@H]2O[C@H](CO)[C@@H](O)[C@H]2O)n1 [RIBAVIRIN] | 7 |
| FC(F)(F)c1cccc(N/N=N/c2ccccc2)c1 | 3 |
| C[C@@]1(O)[C@H](O)[C@@H](CO)O[C@H]1n1cnc2c(=O)[nH]c(N)nc21 [2'-B-METHYL-GUANOSINE] | > 100 |

tested on: Human immunodeficiency virus 1; assay: Antiviral activity against HIV1 infected in human MT4 cells assessed as inhibition of virus-induced cytopathicity after 4 days by MTT assay; assay type: functional, organism-based; details: not given

| SMILES | inhibition |
| --- | --- |
| FC(F)(F)c1cccc(N/N=N/c2ccccc2)c1 | inactive |

tested on: Yellow fever virus; assay: Antiviral activity against Yellow fever virus infected in BHK-21 cells assessed as inhibition of virus-induced cytopathicity after 3 to 4 days by MTT assay; assay type: functional, organism-based; details: not given

| SMILES | EC50 [µM] |
| --- | --- |
| NC(=O)c1ncn([C@@H]2O[C@H](CO)[C@@H](O)[C@H]2O)n1 [RIBAVIRIN] | > 100 |
| FC(F)(F)c1cccc(N/N=N/c2ccccc2)c1 | ≥ 100 |
| C[C@@]1(O)[C@H](O)[C@@H](CO)O[C@H]1n1cnc2c(=O)[nH]c(N)nc21 [2'-B-METHYL-GUANOSINE] | 1.8 |

tested on: Mammalian orthoreovirus 1; assay: Antiviral activity against Reovirus-1 infected in BHK-21 cells assessed as inhibition of virus-induced cytopathicity after 3 to 4 days by MTT assay; assay type: functional, organism-based; details: Mammalian orthoreovirus 1, BHK-21
How it was run: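 BHK-21 cells seeded at 5 × 10^4 cells/well, grown overnight to confluent monolayers at 37 °C in 5% CO2, then infected at m.o.i. 0.01 in serum-free medium. One hour later, MEM Earle's with 1% final inactivated FCS added, with or without serial compound dilutions. Viability read by MTT after 3–4 days at 37 °C. EC50 is the concentration giving 50% protection from cytopathogenicity.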

| SMILES | EC50 [µM] |
| --- | --- |
| NC(=O)c1ncn([C@@H]2O[C@H](CO)[C@@H](O)[C@H]2O)n1 [RIBAVIRIN] | > 100 |
| FC(F)(F)c1cccc(N/N=N/c2ccccc2)c1 | > 100 |
| C[C@@]1(O)[C@H](O)[C@@H](CO)O[C@H]1n1cnc2c(=O)[nH]c(N)nc21 [2'-B-METHYL-GUANOSINE] | 2.4 |

tested on: not listed separately; assay: (§4) Cytotoxicity against human MT4 cells after 96 hrs by MTT assay; assay type: cell-based; details: MT4 cells
How it was run: (§5)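 Exponentially growing mock-infected MT-4 seeded at 1 × 10^5 cells/mL in RPMI-1640 with 10% FCS, penicillin and streptomycin. Incubated with or without serial compound dilutions at 37 °C, 5% CO2. Viability by MTT after 96 h. CC50 = concentration reducing viability 50%.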

| SMILES | CC50 at 96 h [µM] |
| --- | --- |
| C[C@@]1(O)[C@H](O)[C@@H](CO)O[C@H]1n1cnc2c(=O)[nH]c(N)nc21 [2'-B-METHYL-GUANOSINE] | > 100 |

tested on: MT4; assay: as §4; assay type: cell-based; details: mt4, 96 h; how it was run: as §5

| SMILES | CC50 [µM] |
| --- | --- |
| NC(=O)c1ncn([C@@H]2O[C@H](CO)[C@@H](O)[C@H]2O)n1 [RIBAVIRIN] | 31 |
| FC(F)(F)c1cccc(N/N=N/c2ccccc2)c1 | > 100 |

tested on: Vesicular stomatitis virus; assay: Antiviral activity against Vesicular stomatitis virus after 2 days by plaque reduction assay; assay type: functional, organism-based; details: not given

| SMILES | Activity |
| --- | --- |
| FC(F)(F)c1cccc(N/N=N/c2ccccc2)c1 | inactive |

tested on: Poliovirus 1; assay: Antiviral activity against Human poliovirus 1 strain Sabin after 2 days by plaque reduction assay; assay type: functional; details: Enterovirus C, 48 h

| SMILES | EC50 [µM] |
| --- | --- |
| NC(=O)c1ncn([C@@H]2O[C@H](CO)[C@@H](O)[C@H]2O)n1 [RIBAVIRIN] | > 100 |
| FC(F)(F)c1cccc(N/N=N/c2ccccc2)c1 | > 15 |
| C[C@@]1(O)[C@H](O)[C@@H](CO)O[C@H]1n1cnc2c(=O)[nH]c(N)nc21 [2'-B-METHYL-GUANOSINE] | > 100 |

tested on: not listed separately; assay: Cytotoxicity against hamster BHK21 cells assessed as reduction in cell viability after 48 to 96 hrs by MTT assay; assay type: cell-based, Mesocricetus auratus, BHK-21; details: BHK21 cells; how it was run: as §1

| SMILES | CC50 [µM] |
| --- | --- |
| NC(=O)c1ncn([C@@H]2O[C@H](CO)[C@@H](O)[C@H]2O)n1 [RIBAVIRIN] | > 100 |

same assay, conditions: bhk-21

| SMILES | CC50 [µM] |
| --- | --- |
| FC(F)(F)c1cccc(N/N=N/c2ccccc2)c1 | > 100 |
| C[C@@]1(O)[C@H](O)[C@@H](CO)O[C@H]1n1cnc2c(=O)[nH]c(N)nc21 [2'-B-METHYL-GUANOSINE] | 90 |

tested on: Vaccinia virus; assay: Antiviral activity against Vaccinia virus after 3 days by plaque reduction assay; assay type: functional, organism-based; details: Orthopoxvirus vaccinia

| SMILES | Activity |
| --- | --- |
| FC(F)(F)c1cccc(N/N=N/c2ccccc2)c1 | inactive |
